Active and inactive are the calls of the source. The calls are words filed in the database; no cut-off is given here.
Assays:
HepG2 = experiment: Stimulation of [3H]2-deoxyglucose uptake in human HepG2 cells at 10 uM incubated for 16 hrs by scintillation counting method; assay type: functional, cell-based
Mus musculus [1] = experiment: Antihyperglycemic activity in db/db mouse assessed as reduction in fasting blood glucose level at 30 mg/kg, po qd for 15 days; assay type: functional; design: scale not given: the % may be the effect or the level left
How it was run: (§1)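 db/db mice given 3, 10 or 30 mg/kg orally once a day for 15 consecutive days, alongside vehicle controls. Serum triglyceride, total cholesterol, HDL-C and insulin measured, along with fasting blood glucose. Expressed as mean % change in 5 animals per group versus control.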

Mus musculus [2] = experiment: Antihyperglycemic activity in db/db mouse assessed as increase in HDL-C level at 10 mg/kg, po qd for 15 days; assay type: functional; how it was run: as §1
L6 [3] = experiment: Stimulation of [3H]2-deoxyglucose uptake in rat L6 cells at 2.5 uM incubated for 16 hrs by scintillation counting method; assay type: functional, cell-based
How it was run: (§2)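 L6 myotubes incubated with the compound […]; insulin at 100 nM for 20 min served as the positive control. Uptake of ³H-2-deoxyglucose measured and expressed as fold stimulation relative to the control condition.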

L6 [4] = experiment: Stimulation of [3H]2-deoxyglucose uptake in rat L6 cells incubated for 16 hrs by scintillation counting method; assay type: functional, cell-based; how it was run: as §2
Mus musculus [5] = experiment: Antihyperglycemic activity in db/db mouse assessed as reduction in cholesterol level at 3 mg/kg, po qd for 15 days; assay type: functional; design: scale not given: the % may be the effect or the level left; how it was run: as §1
L6 [6] = experiment: Stimulation of [3H]2-deoxyglucose uptake in rat L6 cells at 10 uM incubated for 16 hrs by scintillation counting method relative to untreated control; assay type: functional; how it was run: as §2
Mus musculus [7] = experiment: Antihyperglycemic activity in db/db mouse assessed as improvement on glucose tolerance by measuring blood glucose AUC level at 30 mg/kg, po qd for 10 days by oral glucose tolerance test; assay type: functional
How it was run: (§3)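 db/db mice dosed orally once daily for 15 consecutive days at 3, 10 or 30 mg/kg, with vehicle controls and pioglitazone at 10 mg/kg. Oral glucose tolerance tests on day 10 and day 15. Overall improvement in glucose tolerance calculated against vehicle control. Mean % change in 5 animals per group.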

Mus musculus [8] = experiment: Antihyperglycemic activity in db/db mouse assessed as improvement on glucose tolerance by measuring blood glucose AUC level at 3 to 30 mg/kg, po qd for 15 days by oral glucose tolerance test; assay type: functional, organism-based; how it was run: as §3
Mus musculus [9] = experiment: Toxicity in db/db mouse assessed as effect on body weight level at 3 to 30 mg/kg, po qd for 15 days by oral glucose tolerance test; assay type: organism-based; conditions: in vivo, 360 h
Mus musculus [10] = experiment: Antihyperglycemic activity in db/db mouse assessed as improvement on glucose tolerance by measuring blood glucose AUC level at 3 mg/kg, po qd for 15 days by oral glucose tolerance test; assay type: functional; how it was run: as §3
Mus musculus [11] = experiment: Antihyperglycemic activity in db/db mouse assessed as improvement on glucose tolerance by measuring blood glucose AUC level at 3 mg/kg, po qd for 10 days by oral glucose tolerance test; assay type: functional; how it was run: as §3
[12] = target: T1, Tyrosine-protein phosphatase non-receptor type 1 (Rattus norvegicus) (UniProt P20417); experiment: Inhibition of PTP1B in rat L6 cells assessed as increase in insulin-stimulated Akt Ser473 phosphorylation at 10 to 25 uM pre-incubated for 16 hrs before insulin stimulation for 10 mins by Western blot method; assay type: cell-based
T1 sequence (whole entry): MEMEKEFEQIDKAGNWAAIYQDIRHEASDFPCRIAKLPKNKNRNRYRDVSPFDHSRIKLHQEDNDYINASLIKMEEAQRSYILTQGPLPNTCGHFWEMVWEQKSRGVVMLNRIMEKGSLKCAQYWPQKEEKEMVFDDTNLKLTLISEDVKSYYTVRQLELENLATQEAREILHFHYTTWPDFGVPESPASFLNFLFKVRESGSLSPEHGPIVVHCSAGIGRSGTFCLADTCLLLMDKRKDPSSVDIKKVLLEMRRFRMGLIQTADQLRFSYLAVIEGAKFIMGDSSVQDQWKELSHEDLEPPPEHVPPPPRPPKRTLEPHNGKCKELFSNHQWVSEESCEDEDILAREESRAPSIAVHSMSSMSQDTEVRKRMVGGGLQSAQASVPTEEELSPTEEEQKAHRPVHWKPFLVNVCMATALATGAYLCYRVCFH
How it was run: (§4)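 L6 myotubes treated for 16 h with the compound at the indicated concentrations, then stimulated with insulin (100 nM) for 10 min. Cells lysed and analysed by western blot. Densitometry of p-IRS-1, p-AKT and p-GSK, each relative to its total form. Compared with control and with insulin-treated control.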

Mus musculus [13] = experiment: Antihyperglycemic activity in db/db mouse assessed as reduction in cholesterol level at 30 mg/kg, po qd for 15 days; assay type: functional; design: scale not given: the % may be the effect or the level left; how it was run: as §1
Mus musculus [14] = experiment: Antihyperglycemic activity in db/db mouse assessed as reduction in triglyceride level at 10 mg/kg, po qd for 15 days; assay type: functional; design: scale not given: the % may be the effect or the level left; how it was run: as §1
Mus musculus [15] = experiment: Antihyperglycemic activity in db/db mouse assessed as reduction in triglyceride level at 30 mg/kg, po qd for 15 days; assay type: functional; design: scale not given: the % may be the effect or the level left; how it was run: as §1
Mus musculus [16] = experiment: Toxicity in db/db mouse assessed as effect on food intake level at 3 to 30 mg/kg, po qd for 15 days by oral glucose tolerance test; assay type: organism-based; conditions: in vivo, 360 h
Mus musculus [17] = experiment: Antihyperglycemic activity in db/db mouse assessed as reduction in insulin level at 30 mg/kg, po qd for 15 days; assay type: functional; design: scale not given: the % may be the effect or the level left; how it was run: as §1
[18] = target: T1, Tyrosine-protein phosphatase non-receptor type 1 (Rattus norvegicus); experiment: Inhibition of PTP1B in rat L6 cells assessed as increase in insulin-stimulated IRS1 tyrosine phosphorylation pre-incubated for 16 hrs before insulin stimulation for 10 mins by Western blot method; assay type: cell-based; how it was run: as §4
Mus musculus [19] = experiment: Antihyperglycemic activity in db/db mouse assessed as reduction in fasting blood glucose level at 10 mg/kg, po qd for 15 days; assay type: functional; design: scale not given: the % may be the effect or the level left; how it was run: as §1
Mus musculus [20] = experiment: Antihyperglycemic activity in db/db mouse assessed as reduction in insulin level at 10 mg/kg, po qd for 15 days; assay type: functional; design: scale not given: the % may be the effect or the level left; how it was run: as §1

Which Activity (HepG2) does the source give for COC(=O)c1c(SC)cc(-c2ccc(C)cc2)c2c1-c1cn(-c3ccccc3)nc1CC2 here?
Its Activity is “Active”.

And the Activity (Mus musculus [1])?
The Activity was 31.9%.

What about the Activity (Mus musculus [2]) of the same compound?
Its Activity is 10.9%.

And the Activity (L6 [3])?
Its Activity is “Active”.

What about the Activity (L6 [4]) of the same compound?
Its Activity is “Dose-dependent effect”.

What about the Activity (Mus musculus [5]) of the same compound?
The Activity was 11.5%.

And the “fold change (FC)” value (L6 [6])?
Its value is 2.

And the Activity (Mus musculus [7])?
The Activity was 25.7%.

And the Activity (Mus musculus [8])?
Its Activity is “Dose-dependent effect”.

And the Activity (Mus musculus [9])?
Its Activity is “Non-Toxic”.

And the Activity (Mus musculus [10])?
Its Activity is 13.2%.

What about the Activity (Mus musculus [11]) of the same compound?
The Activity was 7.84%.

What about the inhibition [12] of the same compound?
Its inhibition is “Active”.

And the Activity (Mus musculus [13])?
Its Activity is 22.7%.

And the Activity (Mus musculus [14])?
The Activity was 13.2%.

And the Activity (Mus musculus [15])?
Its Activity is 18.2%.

What about the Activity (Mus musculus [16]) of the same compound?
The Activity was “Non-Toxic”.

And the Activity (Mus musculus [17])?
The Activity was 30.5%.

What about the inhibition [18] of the same compound?
Its inhibition is “Dose-dependent effect”.

And the Activity (Mus musculus [19])?
The Activity was 14.1%.

And the Activity (Mus musculus [20])?
The Activity was 17.7%.
